Data as given in ChEMBL document CHEMBL1138778, “Effects of altering the electronics of 2-methoxyestradiol on cell proliferation, on cytotoxicity in human cancer cell cultures, and on tubulin polymerization” (J Med Chem, 2004).
pIC50: −log10 of the molar value.

What was measured:
[1] = system: OVCAR-3; assay: Growth inhibitory concentration against human ovarian OVCAR-3 cancer cell line; format: functional
Outline: (§1)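 Human cancer cell line antiproliferative screen, compounds tested over 10^-4 to 10^-8 M. GI50 is the concentration giving 50% growth inhibition of the individual cell line. GI50 values outside the tested range were set to the range limits (10^-8 or 10^-4 M) when averaging across all lines tested to give the mean graph midpoint.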

[2] = system: HOP-62; assay: Growth inhibitory concentration against human lung cancer HOP-62 cell line; format: functional
Outline: (§2)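 Screen over 10^-4 to 10^-8 M in a human cancer cell line panel. GI50 is the concentration giving 50% growth inhibition of the individual cell line.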

[3] = system: SN12C; assay: Growth inhibitory concentration against human renal SN12C cancer cell line; format: functional; outline: as §1
[4] = system: MDA-MB-435; assay: Growth inhibitory concentration against human breast MDA-MB-435 cancer cell line; format: functional; outline: as §1
[5] = Growth inhibitory concentration against human cancer cell line; format: functional; conditions: Cancer cell lines
Outline: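 NCI human cancer cell line antiproliferative screen, tested over 10^-4 to 10^-8 M. GI50 is the concentration giving 50% growth inhibition of each cell line. The mean graph midpoint is the average GI50 across all lines tested, with values outside the range set to 10^-8 or 10^-4 M.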

[6] = system: UACC-62; assay: Growth inhibitory concentration against human melanoma UACC-62 cancer cell line; format: functional; outline: as §1
[7] = system: DU-145; assay: Growth inhibitory concentration against human prostate DU-145 cancer cell line; format: functional
Outline: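 Human cancer cell line screen across 10^-4 to 10^-8 M compound. GI50 is the concentration giving 50% growth inhibition of the individual cell line. GI50 values below or above the tested range were taken as 10^-8 M or 10^-4 M.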

[8] = system: HCT-116; assay: Growth inhibitory concentration against human colon cancer HCT116 cell line; format: functional; outline: as §2
[9] = target: Tubulin beta chain (Bos taurus, UniProt Q6B856); assay: Inhibitory concentration against bovine brain tubulin polymerization; format: functional
Outline: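 Bovine brain tubulin, 1.2 mg/mL (12 μM), was preincubated with a range of compound concentrations and then chilled on ice. GTP was added and assembly followed by turbidity at 350 nm for 20 min at 26 °C. IC50 is the concentration halving assembly at 20 min, from at least two independent assays.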

[10] = system: SF-539; assay: Growth inhibitory concentration against human CNS SF-539 cancer cell line; format: functional; outline: as §1
[11] = system: HUVEC; assay: Inhibitory concentration against growth of HUVEC […] cell line; format: functional, cell-based; conditions: Homo sapiens
Outline: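 HUVEC, used up to five passages in EGM with bovine brain extract and antibiotic-antimycotic, seeded at 3000 cells/well and attached overnight. Cells were exposed to compound for 48 h. Proliferation was read by BrdU-incorporation colorimetric ELISA or by cell counting, in triplicate, with experiments repeated at least twice.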

[12] = system: MDA-MB-231; assay: Inhibitory concentration against growth of MDA-MB-231 cancer cell line; format: functional, cell-based; conditions: Homo sapiens
Outline: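 MDA-MB-231 cells in DMEM/F12 (1:1) with 10% FBS, seeded at 1000 cells/well and attached overnight. Cells were exposed to compound for 48 h. Proliferation was read by BrdU-incorporation colorimetric ELISA or by cell counting, in triplicate, with experiments repeated at least twice.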

Tubulin beta chain, sequence (Q6B856 whole entry): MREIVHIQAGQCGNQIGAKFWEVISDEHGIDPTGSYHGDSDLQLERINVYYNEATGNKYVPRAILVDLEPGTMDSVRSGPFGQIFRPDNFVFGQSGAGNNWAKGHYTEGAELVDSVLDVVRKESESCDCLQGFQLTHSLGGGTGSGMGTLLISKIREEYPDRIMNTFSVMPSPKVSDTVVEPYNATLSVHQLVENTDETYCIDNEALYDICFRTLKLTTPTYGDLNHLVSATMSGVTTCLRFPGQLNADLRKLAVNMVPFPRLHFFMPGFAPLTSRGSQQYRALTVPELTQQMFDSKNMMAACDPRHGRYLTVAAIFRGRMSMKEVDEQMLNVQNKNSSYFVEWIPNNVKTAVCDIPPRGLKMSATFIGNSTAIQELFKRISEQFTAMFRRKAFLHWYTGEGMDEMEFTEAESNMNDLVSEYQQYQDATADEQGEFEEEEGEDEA

| pIC50 [12] | Compound | GI50 [1] | GI50 [2] | GI50 [3] | GI50 [4] | GI50 [5] | GI50 [6] | GI50 [7] | GI50 [8] | pIC50 [9] | GI50 [10] | pIC50 [11] |
| --- | --- | --- | --- | --- | --- | --- | --- | --- | --- | --- | --- | --- |
| – | COc1cc2c(cc1O)CC[C@@H]1[C@@H]2CC[C@]2(C)[C@@H](O)CC[C@@H]12 [2-METHOXYESTRADIOL] | 210 nM | 700 nM | 950 nM | 80 nM | 1300 nM | 360 nM | 1800 nM | 470 nM | 5.28 | 320 nM | – |
| 6.19 | C/C=C/c1cc2c(cc1O)CC[C@@H]1[C@@H]2CC[C@]2(C)[C@@H](O)CC[C@@H]12 | – | – | – | – | – | – | – | – | – | – | 6.23 |
